Consider 15 compounds from ChEMBL document CHEMBL1949538, “Hybrids of privileged structures benzothiazoles and pyrrolo[2,1-c] [1,4]benzodiazepin-5-one, and diversity-oriented synthesis of benzothiazoles” (Eur J Med Chem, 2012).

Format in all cases: functional, cell-based
One experiment deals with THP-1. The experiment can be described thus: Cytotoxicity against human THP1 cells after 2 days by MTT assay. The settings on record: THP-1, 48 h. The essentials:
(§1)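 Leukemia lines (HL-60, THP-1, U-937, Jurkat) grown in RPMI-1640, A-549 in DMEM, both with 10% heat-inactivated FCS at 37 °C, 5% CO2. Cells seeded at 2 × 10⁴/well, dosed after 24 h and read 2 days later. MTT (5 mg/mL stock) added for 4 h at 37 °C, formazan dissolved in DMSO, read at 570 nm. Five replicates; IC50 from linear regression.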
(In general: Tetrazolium assays rely on reduction of a dye to a coloured formazan, in cell work by metabolically active cells.)

The next experiment has as its system HL-60. Description: Cytotoxicity against human HL60 cells after 2 days by MTT assay. The settings on record: HL-60, 48 h. The method in brief: as §1
The next experiment concerns A549. The experiment can be described thus: Cytotoxicity against human A549 cells after 2 days by MTT assay. The settings on record: A549, 48 h. The method in brief:
as §1

In the next experiment the test system is Jurkat. The experiment can be described thus: Cytotoxicity against human Jurkat cells after 2 days by MTT assay. The settings on record: 48 h. The method in brief:
as §1

For a further experiment, the system named is U-937. The experiment can be described thus: Cytotoxicity against human U937 cells after 2 days by MTT assay. The settings on record: U-937, 48 h. The essentials:
as §1

Regarding `Cc1ccc(-c2nc3ccccc3s2)cc1N`, the IC50 in the experiment with THP-1, in the experiment with HL-60, in the experiment with A549, with Jurkat and in the experiment on U-937 was over 50 µM throughout.

Take `COc1ccc2nc(-c3ccc(NC(=O)NCc4ccccc4)cc3)sc2c1`: the IC50 in the experiment with THP-1, with HL-60, in the experiment with A549, in the experiment on Jurkat and with U-937 was over 50 µM each time.

As to `COc1ccc2nc(-c3ccc(N)cc3)sc2c1`, the half-inhibitory concentration (IC50) with THP-1, in the experiment with HL-60, with A549, in the experiment with Jurkat and with U-937 was over 50 µM in each case.

Consider `COc1ccc2nc(-c3ccc(C)c(N)c3)sc2c1`, for which the IC50 with THP-1, in the experiment on HL-60, with A549, in the experiment on Jurkat and in the experiment with U-937 was over 50 µM throughout.

As for `COc1cc([C@@H]2c3cc4c(cc3[C@@H](O[C@@H]3O[C@@H]5CO[C@@H](C)O[C@H]5[C@H](O)[C@H]3O)[C@H]3COC(=O)[C@H]23)OCO4)cc(OC)c1O` [ETOPOSIDE], the IC50 came out at 5.35 µM with Jurkat and 17.9 µM in the experiment on U-937.

`O=C1c2ccc(-c3nc4ccccc4s3)cc2N=C[C@@H]2CCCN12`: the IC50 in the experiment on THP-1 was 3.09 µM; with HL-60, 7.27 µM; with Jurkat, 9.43 µM; in the experiment on U-937, 5.41 µM.

As for `COc1cc2nc(-c3cccc(N)c3C)sc2c(OC)c1OC`, the IC50 in the experiment with THP-1 worked out at 3.56 µM; with HL-60, 5.63 µM; in the experiment on A549 it was 4.56 µM; with Jurkat, 9.75 µM.

Turning to `COc1ccc2nc(-c3ccc(NC(=O)C4CC4)cc3)sc2c1`, the IC50 in the experiment on THP-1, in the experiment with HL-60, in the experiment on A549, with Jurkat and in the experiment with U-937 was over 50 µM throughout.

In the case of `COc1ccc2nc(-c3ccc(N=C(NC4CCCCC4)NC4CCCCC4)cc3)sc2c1`, the IC50 with THP-1 was found to be 3.1 µM; in the experiment with HL-60, 7.15 µM; in the experiment with A549, 3.23 µM; with Jurkat, 2.23 µM.

In the case of `Cc1ccc(-c2nc3ccc(F)cc3s2)cc1N`, the concentration for half-maximal inhibition (IC50) in the experiment on THP-1, with HL-60, in the experiment with A549, with Jurkat and in the experiment with U-937 was over 50 µM each time.

In the case of `CC[C@@]1(O)C(=O)OCc2c1cc1n(c2=O)Cc2cc3ccccc3nc2-1` [CAMPTOTHECIN], the IC50 in the experiment with THP-1 was found to be 0.071 µM; in the experiment with HL-60, 0.6 µM; with A549, 0.008 µM; with Jurkat, 0.026 µM; in the experiment with U-937, 1.98 µM.

As for `COc1ccc2nc(-c3ccc4c(c3)N=C[C@@H]3CCCN3C4=O)sc2c1`, the IC50 with THP-1 was 2.14 µM; in the experiment with HL-60, 6.39 µM; in the experiment with Jurkat, 11.3 µM; with U-937 it was 6.03 µM.

As for `CC1(C)O[C@H]2O[C@H]([C@H](O)CO)[C@H](OCc3ccc(-c4nc5ccc(F)cc5s4)cc3)[C@H]2O1`, the IC50 came to 3 µM in the experiment on THP-1, 22.3 µM with HL-60, 5.01 µM with A549 and 3.2 µM in the experiment with Jurkat.

With `CC1(C)O[C@H]2O[C@H]([C@H]3COC(C)(C)O3)[C@H](OCc3ccc(-c4nc5ccc(F)cc5s4)cc3)[C@H]2O1`, the IC50 in the experiment with THP-1, in the experiment on HL-60, with A549, in the experiment with Jurkat and in the experiment on U-937 was over 50 µM throughout.

As to `O=C1c2ccc(-c3nc4ccc(F)cc4s3)cc2N=C[C@@H]2CCCN12`, the IC50 with THP-1 was determined as 0.49 µM; in the experiment on HL-60 it was 4.13 µM; with Jurkat it was 6.58 µM; with U-937, 3.44 µM.

What is called IC50 is the midpoint of a concentration-inhibition curve.
